Screening results from PubChem.
An excerpt weighted towards active compounds, which were near 3.7% of everything screened.
KCNK9 block: human KCNK9 channel inhibition. Q9NPC2. HEK293 KCNK9, FluxOR thallium flux fluorescence; active compounds read low. B-score at 10 µM. 310,000 tested, 1.2% active;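 active means ratio B-score over 3 SD below the library mean, with starting fluorescence within 5 SD of its mean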;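 further: negative B-score means less thallium flux so channel inhibition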
hERG rescue: shields human hERG channel from block by proarrhythmic agents | CHO-hERG, FluxOR thallium flux, dofetilide IC70 present | activation (rescue from dofetilide block), less the hit threshold, % at 10 µM | 310,000 tested, 0.51% active;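 active means activation above the mean of controls blocked by dofetilide plus 5 SD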;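 further: thallium influx through hERG after potassium depolarization seen as dye fluorescence rise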
KCNQ1 pot: potentiates or activates the human KCNQ1 potassium channel; 310,000 tested, 0.35% active; CHO-K1 KCNQ1, thallium flux FluxOR fluorescence; active compounds read high; P51787; B-score at 10 µM; AID 2648;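 active means fluorescence ratio B-score, a plate-corrected score, at least three library SD, with initial intensity B-score within 5 SD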
Target sequence (P51787 whole entry, looked up): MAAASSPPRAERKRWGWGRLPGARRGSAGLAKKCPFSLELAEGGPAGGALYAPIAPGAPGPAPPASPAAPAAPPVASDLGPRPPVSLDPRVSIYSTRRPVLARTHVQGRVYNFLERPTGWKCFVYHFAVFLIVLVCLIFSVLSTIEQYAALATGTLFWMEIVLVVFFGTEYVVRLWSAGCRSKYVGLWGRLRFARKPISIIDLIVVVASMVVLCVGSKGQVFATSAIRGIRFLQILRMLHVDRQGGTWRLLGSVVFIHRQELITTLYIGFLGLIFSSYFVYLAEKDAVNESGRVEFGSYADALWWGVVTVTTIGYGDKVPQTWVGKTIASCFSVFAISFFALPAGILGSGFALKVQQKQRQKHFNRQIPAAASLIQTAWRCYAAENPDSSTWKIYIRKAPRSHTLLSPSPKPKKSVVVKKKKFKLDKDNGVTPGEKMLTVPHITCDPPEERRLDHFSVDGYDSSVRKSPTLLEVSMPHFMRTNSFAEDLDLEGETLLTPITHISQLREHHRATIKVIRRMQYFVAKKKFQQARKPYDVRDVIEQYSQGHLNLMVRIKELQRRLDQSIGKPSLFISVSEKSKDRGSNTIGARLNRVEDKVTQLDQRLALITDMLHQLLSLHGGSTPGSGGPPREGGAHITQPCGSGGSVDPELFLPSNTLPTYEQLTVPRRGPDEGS
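Assay system: CHO-K1 cells stably expressing KCNQ1. Medium: assay buffer for compound exposure, DMSO matched across wells. Timing: 37 °C overnight plating, 90-min dark dye load, 20-min compound pretreatment. Signal: kinetic FluxOR fluorescence, 10 s baseline plus 110 s post-stimulus.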
KCNK3 block: human KCNK3 channel inhibition, primary screen; O14649; CHO-KCNK3 thallium flux, FluxOR fluorescence; active compounds read low; B-score at 10 µM; 340,000 tested, 0.84% active;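 active means B-score under library mean minus 4 SD, starting fluorescence ratio at most library mean plus 5 SD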;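 further: more negative B-score means stronger inhibition of thallium flux through KCNK3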
KCNQ1 block: blocks the human KCNQ1 potassium channel. AID 2642. 310,000 tested, 1.3% active. CHO-K1 KCNQ1, FluxOR thallium flux fluorescence; active compounds read high. B-score at 10 µM;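 active means compounds whose thallium flux B-score, printed positive for inhibition, exceeds three library SD while starting fluorescence stays within three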;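 further: channel opened by potassium depolarization with thallium stimulus after 20 min compound exposure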
Kir21 inh: Kir2.1 (mouse) channel inhibition | HEK293-Kir2.1, FluxOR thallium flux fluorescence; active compounds read low | P35561 | 310,000 tested, 0.85% active | B-score at 10 µM | AID 1672;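 active means fluorescence ratio B-score at or below minus 3 SD of library scores, with starting-brightness B-score within 2 SD, cut at about -4.2 in these data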;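 further: channel flux triggered by added potassium and thallium sulfate stimulus; B-score of peak minus minimum fluorescence over baseline after thallium stimulus; more negative B-score means stronger Kir2.1 block with less thallium influx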
KCNK9 block conf: confirmation of human KCNK9 potassium channel inhibitors; HEK293 KCNK9 cells, FluxOR thallium flux fluorescence; shares compounds with KCNK9 block; inhibition, % at 10 µM; 4,900 tested, 43% active;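 active means thallium signal inhibited by more than 5 SD of the compound-free buffer control wells, on both duplicate plates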;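 further: 0% = assay buffer control wells without compound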
Kir21 sel: mouse Kir2.1 off-target activity of KCNK9 modulators. shares compounds with KCNK9 block. Kir2.1 cells, FluxOR thallium flux fluorescence. inhibition, % at 10 µM. 4,900 tested, 4% active;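 active means thallium signal drop more than 5 SD beyond the mean of the no-compound control wells, seen in both duplicate plates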;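 further: signal is fluorescence rise after thallium addition divided by baseline fluorescence; plate controls were assay buffer only for no effect and full block by chlorpromazine control for full effect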
KCNK9 uninduced: non-induced cell nonspecific activity of KCNK9 modulators. inhibition, % at 10 µM. 4,900 tested, 40% active. shares compounds with KCNK9 block. AID 492997. non-induced KCNK9-HEK293, FluxOR thallium flux;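 active means thallium signal drop beyond 5 SD of the untreated control mean, on both duplicate plates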;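 further: plate controls were buffer only IC0 wells for no effect and SID17386958 at its maximal inhibitory level for full effect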
* marks the source's active call; other numbers are inactive results; i = inactive; . = no result given.

SMILES	KCNK9 block	hERG rescue	KCNQ1 pot	KCNK3 block	KCNQ1 block	Kir21 inh	KCNK9 block conf	Kir21 sel	KCNK9 uninduced
FC(F)(F)c1nnc(-c2ccccc2)nc1Oc1ccc(Cl)cc1Cl	i	-9	i	i	11*	-0.45	i	i	i
Cc1ccc(S(=O)(=O)NN2C(=O)/C(=C/c3ccc(C(=O)O)cc3)SC2=S)cc1	i	-5	i	i	i	1.6	.	.	.
O=C(/C=C/c1c(F)cccc1Cl)NCCCN1CCOCC1	i	0	i	i	i	1.4	.	.	.
O=C(N/N=C/c1ccc(O)c(Br)c1)c1cc2c(ccc3ccccc32)o1	i	-4	i	i	i	-0.08	.	.	.
COc1cccc(C(=O)O/N=C(\N)CS(=O)(=O)c2ccccc2)c1	i	-10	i	i	i	-0.13	.	.	.
O=C1C2C3C=CC(C4CC34)C2C(=O)N1/N=C/c1ccc(-c2ccc(Cl)cc2[N+](=O)[O-])o1 (stereo not given)	i	-14	i	i	i	3	i	i	i
O=C(Nc1cccc(NC(=O)c2cc([N+](=O)[O-])ccc2Cl)n1)c1cc([N+](=O)[O-])ccc1Cl	-8.2*	-12	i	-9.9*	i	-0.46	i	i	26%*
Cc1cccc(N(Cc2ccccc2)C(=O)CSC(C)C(=O)Nc2cc(C)on2)c1 (stereo not given)	i	-15	i	i	i	-1.4	.	.	.
Nc1nc(SCC(=O)c2c(N)n(C3CC3)c(=O)[nH]c2=O)n[nH]1	.	.	.	i	.	.	.	.	.
CC(=O)c1cccc(CN2CCCC(C(=O)Nc3ccc(-c4ccco4)cc3)C2)c1 (stereo not given)	i	-28	i	i	i	-2.3	.	.	.
COc1ccc2nc3cc(Cl)ccc3c(Nc3ccc(O)c(CN4CCN(C)CC4)c3)c2c1	.	.	.	i	.	.	.	.	.
Cc1ccc(SCCNC(=O)c2ccc([N+](=O)[O-])c(C)c2)cc1	i	-7	i	i	i	-2	i	i	i
Cc1ccc2c(c1C)NC(=O)C21N2CCCC2C(C(=O)c2ccc3ccccc3c2)C12C(=O)Nc1ccccc12 (stereo not given)	.	.	.	i	.	.	.	.	.
COc1ccc(CCN2CC(C(=O)N3CCSCC3)CCC2=O)cc1 (stereo not given)	i	-5	i	i	i	-0.96	.	.	.
CCCCC(CC)C(=O)Nc1cccc(SC)c1 (stereo not given)	-9.4*	-12	i	i	i	-1.1	30%*	i	i
Cn1nc(C(F)(F)F)c(-c2cccc(C(F)(F)F)c2)c1NC(=O)CSCC(=O)O	i	-9	i	i	i	-0.41	.	.	.
CN(CC1CCCN(CCc2cccc(C(F)(F)F)c2)C1)C(=O)c1cc2ccccc2o1 (stereo not given)	i	-21	i	i	i	-3.3	i	i	i
COc1ccc(CN2CCN(Cc3ccc4ccccc4c3)CC2)cc1OC	i	-12	i	i	i	-0.27	.	.	.
C=CCn1c(Br)nc2c1c(=O)n(C)c(=O)n2C	i	-7	i	i	i	2	.	.	.
CCc1nnc(NC(=O)CSc2nnc(-c3ccccc3OC)n2-c2ccc(C)cc2)s1	i	-4	i	i	i	0	.	.	.
Cc1ccc(NC(=O)CCCc2ccccc2)c([N+](=O)[O-])c1	i	-3	i	i	i	0.11	.	.	.
O=C(OCC(=O)N1CCc2ccccc2C1)c1cccc([N+](=O)[O-])c1	i	-2	i	i	i	-0.46	.	.	.
Cc1c(Nc2ncccc2C(=O)O)cccc1C(F)(F)F	i	-7	i	i	i	0.4	.	.	.
CCc1ccc2[nH]c(O)c(N=NC3=NC(=O)CS3)c2c1	i	-13	i	i	i	-1.1	.	.	.
OC(Cc1cccnc1)c1ccccc1 (stereo not given)	.	.	.	i	.	.	.	.	.
SMILES	KCNK9 block	hERG rescue	KCNQ1 pot	KCNK3 block	KCNQ1 block	Kir21 inh	KCNK9 block conf	Kir21 sel	KCNK9 uninduced
CCCOc1ccc(/C(O)=C2/C(=O)C(=O)N(c3ccccn3)C2c2ccc(OC)cc2)cc1C (stereo not given)	i	-5	i	i	i	1.4	.	.	.
Cc1noc(C)c1CSCC(=O)Nc1nc2ccc(S(C)(=O)=O)cc2s1	i	-11	i	i	i	0.04	.	.	.
CC(=O)c1cccc(-n2c(CCC(=O)O)ccc2-c2ccc(C)cc2)c1	-15*	2	i	i	i	0.75	i	i	i
O=c1[nH]c(SCc2c(Cl)cccc2Cl)nc2ccccc12	i	-22	i	i	i	-0.42	.	.	.
COc1ccccc1/C=C/C1(C(=O)NC2CCCC2)CC(=O)N1c1ccc(C)cc1 (stereo not given)	-9.8*	-21	i	i	i	0.1	i	i	40%*
Cc1ccc(CNC(=O)COc2cccc3c2OC(C)(C)C3)cc1	.	.	.	i	.	.	.	.	.
CCn1c(N2CCN(S(=O)(=O)c3ccc(F)cc3)CC2)nc2ccccc21	i	-6	i	i	i	-0.03	.	.	.
Cc1ccc(-n2ncc3c2CC(C)(C)CC3NC(=O)CCN2CCCO2)cc1 (stereo not given)	i	-7	i	i	i	-0.54	.	.	.
NC(=O)SCC(=O)Nc1cccc(Cl)c1	-10*	0	i	i	i	-0.89	58%*	i	36%*
Brc1ccccc1-c1csnn1	i	-4	i	i	i	0.39	.	.	.
COc1ccc(Oc2ccc(N/C=C/C(=O)C(C)(C)C)cc2)cc1	i	-8	i	i	i	-0.11	i	i	i
c1ccc(CSc2snnc2-c2ccccc2)cc1	i	-6	i	i	i	-2.1	.	.	.
Cc1ccc(NC(=S)NNC(=O)c2ccc(N3CCOCC3)c([N+](=O)[O-])c2)cc1Cl	i	-7	i	i	6*	0.98	i	i	i
COc1ccccc1Nc1nnc(SCC2CCCCO2)s1 (stereo not given)	i	-12	i	i	i	-1.2	.	.	.
Cc1ccc(NC(=O)CN2C(=O)S/C(=C\c3cc(C)n(-c4ccc(C(=O)O)cc4)c3C)C2=O)cc1	i	-12	i	i	i	0.75	i	i	i
Cc1c(Cl)c(C(=O)NNC(=S)NCc2ccco2)nn1C	i	-18	i	i	i	0.33	.	.	.
